Screening results from PubChem BioAssay.
Glyco luc inh = N-linked glycosylation inhibition | D54 ERlucT glycosylation luciferase reporter, 24 h; percent of 100 nM tunicamycin response | reporter increase, % at 12.5 µM | 0.23% of 360,000 active | AID 588692;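 active = mean luciferase reporter signal, scaled so untreated is 0 and the glycosylation-blocking control 100, at or above a set limit in every replicate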;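 also: luciferase carries N-glycosylation sites so blocking glycosylation raises the light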
CaV13 FRET inh = Disruptors of the CACNA1D IQ motif to Ca2+-dependent inactivation inhibitor domain association, primary screening, Förster resonance energy transfer in intact living …; inhibition, % at 12.3 µM; HEK cells, CFP/YFP FRET ICDI-IQ, plate reader, 10 min; percent FRET-ratio fall versus neutral wells; 0.098% of 340,000 active;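 active = mean replicate inhibition of at least 30% and at least 1% of replicates passing that level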
T cruzi repl = blocks replication of Trypanosoma cruzi; 1.4% of 300,000 active; T. cruzi beta-gal in NIH3T3, luminescence, 90 h; inhibition, % (concentration not given with the values);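 active = mean inhibition across valid replicates above about 55%, limit read from the data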;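 also: signal also drops with host cell toxicity which is not excluded here; higher percent means less beta-gal luminescence so fewer parasites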
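Assay system: NIH/3T3 fibroblasts plus reporter T. cruzi. Amount: NIH/3T3 cells, 5,000 per well. Buffer or medium: DMEM, 2% fetal bovine serum. Doses: compound pinned at 50 nL/well, DMSO. Schedule: ≥90 h infection period, 3 h prior cell attachment. Signal: luminescent β-galactosidase signal after 60 min lysis. Read-out: parasite load inhibition, %.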
PfHsp90 yeast 2 = inhibits growth of yeast expressing Plasmodium falciparum Hsp90 | 0.32% of 310,000 active | AID 504621 | S. cerevisiae expressing PfHsp90, BacTiter-Glo ATP, 48 h; yeast lacking PDR1 and PDR3 efflux regulators | inhibition, % at 9.4 µM;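 active = every replicate shows inhibition above about 80%, whatever the replicate mean, limit read from the data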
PvdQ acylase = blocks Pseudomonas aeruginosa PvdQ acylase activity | purified PvdQ acylase, fluorescence plate reader | inhibition, % at 10 µM | 0.063% of 340,000 active | AID 488965; in the data active = inhibition above about 30%, passing the limit was not always enough
HSF1 activator = increases HSF-1 driven luciferase reporter signal; NIH3T3-HGL HSF-1 luciferase reporter, MG132, 8 h; 100% = twice DMSO control signal; activation, % at 9 µM; 1.7% of 300,000 active; AID 504408;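 active = mean replicate activation of at least 50% with a set share of replicates each reaching 50%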
A number is an active result; . = inactive; ? = inconclusive; / = no result given; + = active, no number. Only some compounds are listed: those with a hit (about 3% of all), similar ones and a draw of the others.

SMILES	Glyco luc inh	CaV13 FRET inh	T cruzi repl	PfHsp90 yeast 2	PvdQ acylase	HSF1 activator
COc1ccc(OCC(=O)Nc2ccc3c(c2)nc(CCN2CCCC2)n3C)cc1	.	.	.	.	.	.
CN(Cc1ccccc1)C(=O)C1CCCN(Cc2cccc(Cl)c2)C1 (centres undefined)	.	.	59.6	.	.	.
CC(C)(O)C#Cc1ccc(CNC[C@H]2O[C@@H](n3cnc4c(N)ncnc43)[C@H](O)[C@@H]2O)s1	.	.	/	.	.	/
Cn1c(CNc2ccccc2O)nc2ccccc21	.	.	.	.	.	80
COC(=O)Cc1ccccc1NS(=O)(=O)c1ccc(C)cc1	/	.	/	/	/	/
C=CCc1cccc(CNc2nc3ccccc3n2CCC)c1O	.	.	.	.	.	149
CCCC(=O)NC(c1ccccc1)c1ccc2cccnc2c1O (centres undefined)	.	.	57.7	113.3	.	.
O=C(Nc1ccc(Nc2ccccc2)cc1)c1cc([N+](=O)[O-])ccc1Cl	.	.	.	.	.	134.2
O=C(CSc1cccs1)Nc1ccc(Cl)cc1	.	.	.	.	.	66
O=C1c2cccc3c([N+](=O)[O-])ccc(c23)C(=O)N1O	.	.	.	.	.	52
CN(Cc1cccc(Cl)c1)C(=O)C1CCN(C(=O)Nc2ccccc2)CC1	.	.	.	/	.	.
CCCCn1nc(NC(=O)c2cccs2)c2cc3cc(OC)ccc3nc21	.	54.2	.	/	.	.
COc1ccc2nc(N(CCN(C)C)C(=O)/C=C/c3cccs3)sc2c1	.	.	.	.	.	/
CCn1cc(CN2CCCC(C(=O)c3ccc(-c4ccccc4)c(F)c3)C2)cn1 (centres undefined)	.	.	55	.	.	.
O=C(CCN1C(=O)/C(=C/c2cccs2)SC1=S)NC1=NCCS1	.	.	/	106	.	/
COC(=O)C1=C(C)N(Cc2ccc(C)cc2)C(=O)/C1=C\c1ccc(O)c(OC)c1	.	.	.	.	.	.
O=C(CCCn1c(=S)[nH]c2cc3c(cc2c1=O)OCO3)N1CCN(c2ccccc2)CC1	.	.	.	/	.	.
Cn1nnnc1SCCNC/C=C/c1ccccc1	.	.	.	.	.	77
N/C(=N\OC(=O)c1ccc2ccccc2c1)c1ccccc1Cl	.	/	72	100	.	.
COc1ccc(-c2cc(C(=O)NCc3ccco3)c3ccccc3n2)cc1	.	.	.	.	.	86
C=CCN=C1NC(CCc2ccccc2)C(C(=O)OC)=C(C)N1Cc1cccc(C(F)(F)F)c1 (centres undefined)	/	.	/	/	/	/
O=C(NCCc1cn2cccnc2n1)C1CCC(=O)N(Cc2ccccc2F)C1 (centres undefined)	.	.	/	/	/	/
O=C(O)c1cccc(C(=O)O)c1S(=O)Cc1ccccc1 (centres undefined)	/	.	/	/	/	/
O=C(Nc1cccc(Cl)c1)N(Cc1nc2ccccc2c(=O)[nH]1)C1CCCC1	.	/	.	.	.	54
COc1ccc(-c2ccc(C(c3c(C)[nH][nH]c3=O)c3c(C)[nH][nH]c3=O)o2)c([N+](=O)[O-])c1	34	.	/	.	.	/
SMILES	Glyco luc inh	CaV13 FRET inh	T cruzi repl	PfHsp90 yeast 2	PvdQ acylase	HSF1 activator
O=C1C=C(c2cccs2)C[C@H](c2ccccc2)[C@H]1n1nnc([N+](=O)[O-])n1	25	.	.	92	.	.
CCOC(=O)Cn1nc(C)c2ccccc2c1=O	.	/	.	.	.	.
CN(C)CCOc1ncnc2c1oc1ccccc12	.	/	.	.	.	.
Cc1ccc(/C=C2\SC(=S)N(CCC(=O)N3CCCCC3)C2=O)cc1	.	.	.	.	.	.
Cc1cc2nc(-c3ccc(SCC(=O)Nc4ccc5c(c4)OCCO5)nc3)[nH]c2cc1C	.	.	.	.	.	/
CC(C)c1cc(Cn2c3ccccc3c(=O)n2C(C)C)on1	.	.	/	/	/	/
CN(CC(=O)Nc1ccc(C#N)cc1)Cc1ccc(Cl)cc1	.	/	.	.	.	.
O=C(/C=C/c1cn(-c2ccccc2)nc1-c1cccnc1)c1ccco1	32	.	.	/	.	119
CCCCC(=O)NC(c1ccccc1Cl)c1ccc2cccnc2c1O (centres undefined)	.	.	.	.	.	.
COc1cc(CNC2CCCC2)cc(OC)c1	.	.	.	.	.	59
O=C(NC(=S)Nc1cc(-c2nc3ccccc3[nH]2)ccc1Cl)c1ccc2c(c1)OCO2	.	.	.	.	.	.
Cc1cc(NCCCn2ccnc2)n2nc(C)c(-c3ccccc3)c2n1	?	.	.	.	.	.
COCCOC(=O)c1c(NC(=O)CSc2cccc[n+]2[O-])sc(C(N)=O)c1C	.	.	.	.	.	72
CCOc1ccc2c(c1)C(=NNC(=O)c1ccncc1)c1cc(OCC)ccc1-2	.	.	59.7	.	.	.
CCN(CC(=O)Nc1c(F)cccc1F)C(=O)CSCc1ccc(C)cc1	.	.	/	/	/	/
COC(=O)C1=C(C)N(Cc2cccc(C(F)(F)F)c2)C(=NCc2ccc3c(c2)OCO3)NC1CCc1ccccc1 (centres undefined)	/	.	/	/	/	/
CCN(CC)c1ccc2c(C)c(Cl)c(=O)oc2c1	.	+	.	.	.	.
O=C(NCc1ccc2c(c1)OCO2)c1nc(S(=O)(=O)Cc2ccccc2F)ncc1Cl	.	.	.	.	.	84
O=C(NC1CCCCC1)c1cc([N+](=O)[O-])ccc1N1CCCC1	/	.	.	.	.	.
C#Cc1ccc2c(c1)COc1c3ccccc3nn1-2	.	.	.	.	.	61
CCCCCn1c(N2CCN(c3cccc(Cl)c3)CC2)nc2c1c(=O)[nH]c(=O)n2C	.	.	.	.	.	111
C/C(=N\Nc1cccc2cccnc12)c1ccccc1O	.	.	.	.	.	53.8
Cc1ccc(Nc2nc(CSc3nnnn3-c3ccccc3)cs2)cc1	.	.	.	/	.	70
CC(Sc1nnc(-c2ccccc2F)n1C)C(=O)NC1CCCCC1 (centres undefined)	.	.	/	.	30.3	/
CSc1nccc(N/N=C/c2ccccc2)n1	.	.	.	.	.	72
CCOC(=O)[C@]12CCCC=C1N(Cc1ccc(Cl)cc1Cl)C(=O)[C@H](CC(=O)NCCC(C)C)C2	/	.	/	/	/	/
COc1cc(-c2cc(NC(C)=O)c3ncc(-c4cc(OC)c(OC)c(OC)c4)n3c2)cc(OC)c1OC	.	.	/	/	/	/
CS(=O)(=O)c1ccc(C(=O)OCC(=O)NC(=O)C2CCCCC2)cc1[N+](=O)[O-]	.	.	.	.	.	69.5
N=c1c2c(-c3ccccc3)c(-c3ccccc3)n(Cc3ccccc3)c2ncn1CCCn1ccnc1	.	/	60	.	.	.
CC(=O)NC(c1ccc(C(C)C)cc1)c1ccc2cccnc2c1O (centres undefined)	.	.	56.2	107.9	.	.
